ChEMBL document CHEMBL2150944, “Antimalarial activity of pyrroloiminoquinones from the Australian marine sponge Zyzzya sp” (J Med Chem, 2012)
Counter-ions that a name gives are not always drawn. Active and inactive are the calls of the source. The calls are words filed in the database; no cut-off is given here.

Columns and labels:
[1] = system: HCT-116; assay: Cytotoxicity against human HCT116 cells; type: functional, cell-based
[2] = system: XRS6; assay: Cytotoxicity against Chinese hamster Xrs-6 cells; type: cell-based; details: Cricetulus griseus
[3] = molecular target: DNA topoisomerase 2-alpha (Homo sapiens) (UniProt P11388); assay: Inhibition of topoisomerase 2 by decatenation assay
Sequence of DNA topoisomerase 2-alpha (Homo sapiens) (P11388 whole entry): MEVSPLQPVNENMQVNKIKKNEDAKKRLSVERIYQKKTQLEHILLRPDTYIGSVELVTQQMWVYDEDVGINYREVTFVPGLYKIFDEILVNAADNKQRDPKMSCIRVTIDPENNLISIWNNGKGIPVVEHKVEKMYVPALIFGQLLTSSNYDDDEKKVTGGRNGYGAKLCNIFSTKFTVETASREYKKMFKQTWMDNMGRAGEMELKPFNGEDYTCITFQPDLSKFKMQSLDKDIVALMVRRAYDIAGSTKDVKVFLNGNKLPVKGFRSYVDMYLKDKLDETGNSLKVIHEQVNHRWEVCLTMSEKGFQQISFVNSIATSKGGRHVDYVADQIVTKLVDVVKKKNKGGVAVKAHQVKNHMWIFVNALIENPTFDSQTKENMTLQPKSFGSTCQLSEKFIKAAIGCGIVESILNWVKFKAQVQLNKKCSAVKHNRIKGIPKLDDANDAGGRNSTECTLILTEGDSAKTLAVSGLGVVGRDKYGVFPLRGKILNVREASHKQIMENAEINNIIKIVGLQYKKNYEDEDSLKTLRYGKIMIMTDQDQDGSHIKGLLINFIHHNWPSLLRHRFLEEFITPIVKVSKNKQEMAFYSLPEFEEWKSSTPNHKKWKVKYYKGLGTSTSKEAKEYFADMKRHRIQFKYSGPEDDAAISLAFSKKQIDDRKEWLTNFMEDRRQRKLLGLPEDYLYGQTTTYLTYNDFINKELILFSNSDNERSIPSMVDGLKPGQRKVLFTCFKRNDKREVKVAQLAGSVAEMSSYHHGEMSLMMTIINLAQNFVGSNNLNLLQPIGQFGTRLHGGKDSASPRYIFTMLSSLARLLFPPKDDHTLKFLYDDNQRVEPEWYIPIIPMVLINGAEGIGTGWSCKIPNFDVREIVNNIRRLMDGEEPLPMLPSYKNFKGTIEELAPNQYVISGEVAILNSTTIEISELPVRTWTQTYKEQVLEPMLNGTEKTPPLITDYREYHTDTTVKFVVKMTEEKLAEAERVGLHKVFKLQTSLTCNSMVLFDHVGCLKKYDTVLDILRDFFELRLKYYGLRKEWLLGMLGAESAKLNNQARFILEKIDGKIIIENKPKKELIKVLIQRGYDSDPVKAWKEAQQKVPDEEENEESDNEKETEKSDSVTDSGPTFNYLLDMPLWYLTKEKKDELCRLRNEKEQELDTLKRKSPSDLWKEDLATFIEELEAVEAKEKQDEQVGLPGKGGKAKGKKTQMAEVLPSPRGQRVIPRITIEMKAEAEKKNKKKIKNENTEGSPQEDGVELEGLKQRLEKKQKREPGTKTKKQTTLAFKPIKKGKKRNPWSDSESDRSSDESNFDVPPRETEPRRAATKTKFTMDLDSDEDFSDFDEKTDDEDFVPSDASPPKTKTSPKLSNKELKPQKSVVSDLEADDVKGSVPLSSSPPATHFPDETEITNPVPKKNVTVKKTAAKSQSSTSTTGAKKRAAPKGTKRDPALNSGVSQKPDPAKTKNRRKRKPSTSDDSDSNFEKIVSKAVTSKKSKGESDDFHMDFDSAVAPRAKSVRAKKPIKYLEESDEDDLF

[4] = system: Plasmodium falciparum; assay: Antimalarial activity against chloroquine-sensitive Plasmodium falciparum 3D7 trophozoite stage assessed as growth inhibition at 180 nM after 10 hrs by [3H]-hypoxanthine incorporation assay; type: functional, organism-based
In short: (§1)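 Synchronous 3D7 rings (~10−16 h post-invasion) or trophozoites (~24−30 h post-invasion) were used at 0.5% parasitemia and 5% hematocrit. Cultures were exposed to compound or 0.04% DMSO vehicle for 4, 6 or 10 h, then washed. Triplicate wells received 0.5 μCi 3H-hypoxanthine, and incorporation was counted after ~48−72 h. Results are % growth versus matched vehicle controls, from ≥2 independent experiments.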

[5] = system: Plasmodium berghei; assay: Antimalarial activity against chloroquine-sensitive Plasmodium berghei ANKA infected in Swiss albino mouse assessed as suppression of parasitemia at 8 mg/kg/day, ip measured on day 3 post infection by Giemsa staining relative to control; type: functional; details: route intraperitoneal
[6] = Selectivity index, ratio of IC50 for human HEK293 cells to IC50 for chloroquine-resistant Plasmodium falciparum Dd2; type: toxicity, cell-based; details: read-out: Ratio IC50
[7] = Intrinsic clearance in mouse liver microsomes assessed as per mg of protein at 1 uM after 60 mins; type: ADME, Microsome; details: read-out: CLH
In short: (§2)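 1 μM compound incubated at 37 °C with human or mouse liver microsomes (0.4 mg/mL protein) in 0.1 M phosphate pH 7.4. Reaction started with an NADPH-regenerating system plus MgCl2 and quenched with ice-cold acetonitrile at time points up to 60 min. Parent loss is followed by LC−MS and fitted to exponential decay, giving half-life and in vitro CLint.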

[8] = Intrinsic clearance in human liver microsomes assessed as per mg of protein at 1 uM after 60 mins; type: ADME, Microsome; details: read-out: CLH; in short: as §2
[9] = system: Plasmodium berghei; assay: Antimalarial activity against chloroquine-sensitive Plasmodium berghei ANKA infected in Swiss albino mouse assessed as suppression of parasitemia at 8 mg/kg/day, ip measured on day 1 post infection by Giemsa staining relative to control; type: functional; details: route intraperitoneal
[10] = system: Plasmodium berghei; assay: Antimalarial activity against chloroquine-sensitive Plasmodium berghei ANKA infected in Swiss albino mouse assessed as suppression of parasitemia at 8 mg/kg/day, ip measured on day 4 post infection by Giemsa staining relative to control; type: functional; details: route intraperitoneal
[11] = system: Plasmodium falciparum; assay: Antimalarial activity against chloroquine-sensitive Plasmodium falciparum 3D7 ring stage assessed as growth inhibition upto 360 nM after 10 hrs by [3H]-hypoxanthine incorporation assay; type: functional, organism-based; in short: as §1
[12] = Toxicity in Swiss albino mouse for 4 days; type: organism-based; details: in vivo
In short: (§3)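 Healthy mice dosed subcutaneously daily for 4 consecutive days, compound in Tween 80/ethanol (7/3 v/v) diluted 10-fold in distilled water (~0.2 mL). Mice are assessed before and after dosing for weight loss >10%, ruffled coat, shaking, severe pallor, reduced activity and behaviour changes.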

[13] = system: Plasmodium falciparum; assay: Antimalarial activity against chloroquine-sensitive Plasmodium falciparum 3D7 assessed as growth inhibition after 72 hrs by DAPI staining; type: functional, organism-based; details: 3D7, 72 h
In short: (§4)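 P. falciparum 3D7 or Dd2 at 2% or 3% parasitemia, 0.3% hematocrit, exposed 72 h at 37 °C, 5% CO2. Staining with DAPI plus saponin and Triton X-100, 5 h at room temperature in the dark, then confocal imaging and automated counting of parasite spots. Percent inhibition is calculated against DMSO and 2 μM artemisinin controls.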

[14] = system: Plasmodium berghei; assay: Antimalarial activity against chloroquine-sensitive Plasmodium berghei ANKA infected in Swiss albino mouse assessed as suppression of parasitemia at 8 mg/kg/day, ip measured on day 2 post infection by Giemsa staining relative to control; type: functional; details: route intraperitoneal
[15] = system: Plasmodium falciparum; assay: Antimalarial activity against chloroquine-sensitive Plasmodium falciparum 3D7 trophozoite stage assessed as growth inhibition at 360 nM after 10 hrs by [3H]-hypoxanthine incorporation assay; type: functional, organism-based; in short: as §1
[16] = Half life in mouse liver microsomes at 1 uM after 60 mins; type: ADME, Microsome; in short: as §2
[17] = Selectivity index, ratio of IC50 for human HEK293 cells to IC50 for chloroquine-sensitive Plasmodium falciparum 3D7; type: toxicity, cell-based; details: read-out: Ratio IC50
[18] = Plasma concentration in Swiss mouse at 8 mg/kg, sc administered as suspension measured 1 hr post dose; type: ADME, organism-based; parameters: dose 8 mg/kg, route subcutaneous
In short: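 Nonfasted male Swiss outbred mice (26−34 g) received a nominal 8 mg/kg subcutaneously into the dorsal skinfold. The compound was given as a suspension in saline vehicle containing 5−7% DMSO. Blood was taken by cardiac puncture under isoflurane at 0.25, 1 or 4 h, with n = 2 mice per time point, into stabilizer-containing heparinized tubes. Plasma was acetonitrile-precipitated and quantified by UPLC−MS.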

[19] = Half life in human liver microsomes at 1 uM after 60 mins; type: ADME, Microsome; in short: as §2
[20] = system: Plasmodium falciparum; assay: Antimalarial activity against chloroquine-resistant Plasmodium falciparum Dd2 assessed as growth inhibition after 72 hrs by DAPI staining; type: functional, organism-based; details: Dd2, 72 h; in short: as §4
[21] = system: HEK293; assay: Cytotoxicity against human HEK293 cells assessed as growth inhibition after 72 hrs by Alamar blue assay; type: cell-based; details: HEK293, 72 h
In short: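 HEK293 adherent cells (3000/well) were incubated with compound for 72 h at 37 °C and 5% CO2. Medium was removed, then 10% Alamar Blue was added for 5−6 h. Fluorescence was read at ex 535/em 590 nm. Inhibition was normalised to DMSO and 10 μM puromycin controls. IC50 came from nonlinear variable-slope regression of % inhibition against log dose.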

[22] = system: Mus musculus; assay: Toxicity in Swiss albino mouse assessed as body weight loss > 10 % at 8 mg/kg/day, sc for 4 days; type: organism-based; parameters: route subcutaneous; details: in vivo, 96 h; in short: as §3
[23] = system: Mus musculus; assay: Toxicity in Swiss albino mouse assessed as shaking upto 4 mg/kg/day, sc for 4 days; type: organism-based; parameters: route subcutaneous; details: in vivo, 96 h; in short: as §3
[24] = system: Mus musculus; assay: Toxicity in Swiss albino mouse assessed as reduced activity at 8 mg/kg/day, sc for 4 days; type: organism-based; parameters: route subcutaneous; details: in vivo, 96 h; in short: as §3
[25] = system: Mus musculus; assay: Toxicity in Swiss albino mouse assessed as body weight loss > 10 % upto 4 mg/kg/day, sc for 4 days; type: organism-based; parameters: route subcutaneous; details: in vivo, 96 h; in short: as §3
[26] = system: Plasmodium falciparum; assay: Antimalarial activity against chloroquine-sensitive Plasmodium falciparum 3D7 ring stage assessed as growth inhibition at 204 nM after 10 hrs by [3H]-hypoxanthine incorporation assay; type: functional, organism-based
In short: (§5)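 Synchronous 3D7 rings (~10−16 h post-invasion) or trophozoites (~24−30 h post-invasion), 0.5% parasitemia, 5% hematocrit, exposed 4, 6 or 10 h to compound or 0.04% DMSO vehicle. Cultures are washed, plated in triplicate with 0.5 μCi 3H-hypoxanthine, and incorporation is counted after ~48−72 h. Percent growth is relative to matched vehicle controls, from at least two independent experiments.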

[27] = system: Plasmodium falciparum; assay: Antimalarial activity against chloroquine-sensitive Plasmodium falciparum 3D7 trophozoite stage assessed as growth inhibition at 408 nM after 10 hrs by [3H]-hypoxanthine incorporation assay; type: functional, organism-based; in short: as §5
[28] = system: Mus musculus; assay: Toxicity in Swiss albino mouse assessed as reduced activity upto 4 mg/kg/day, sc for 4 days; type: organism-based; parameters: route subcutaneous; details: in vivo, 96 h; in short: as §3
[29] = Plasma concentration in Swiss mouse at 8 mg/kg, sc administered as solution measured 1 hr post dose; type: ADME, organism-based; parameters: dose 8 mg/kg, route subcutaneous
In short: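 Nonfasted male Swiss outbred mice (26−34 g), nominal 8 mg/kg subcutaneous into the dorsal skinfold in saline vehicle with 5−7% DMSO. Blood is drawn by cardiac puncture under isoflurane at 0.25, 1 or 4 h (n = 2 per time point) into stabilizer. Plasma is precipitated with acetonitrile and quantified by UPLC−MS against standards in blank mouse plasma.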

[30] = system: Mus musculus; assay: Toxicity in Swiss albino mouse assessed as behaviour changes upto 4 mg/kg/day, sc for 4 days; type: organism-based; parameters: route subcutaneous; details: in vivo, 96 h; in short: as §3
[31] = system: Plasmodium berghei; assay: Antimalarial activity against chloroquine-sensitive Plasmodium berghei ANKA infected in Swiss albino mouse assessed as suppression of parasitemia at 4 mg/kg/day, ip measured on day 4 post infection by Giemsa staining; type: functional, organism-based
[32] = system: Mus musculus; assay: Toxicity in Swiss albino mouse assessed as ruffled coat at 8 mg/kg/day for 4 days; type: organism-based; details: in vivo, 96 h; in short: as §3
[33] = system: Plasmodium falciparum; assay: Antimalarial activity against chloroquine-sensitive Plasmodium falciparum 3D7 trophozoite stage assessed as growth inhibition at 204 nM after 10 hrs by [3H]-hypoxanthine incorporation assay; type: functional, organism-based; in short: as §5
[34] = system: Mus musculus; assay: Toxicity in Swiss albino mouse assessed as ruffled coat upto 4 mg/kg/day for 4 days; type: organism-based; details: in vivo, 96 h; in short: as §3
[35] = system: Plasmodium falciparum; assay: Antimalarial activity against chloroquine-sensitive Plasmodium falciparum 3D7 ring stage assessed as growth inhibition at 408 nM after 10 hrs by [3H]-hypoxanthine incorporation assay; type: functional, organism-based; in short: as §5
[36] = system: Mus musculus; assay: Toxicity in Swiss albino mouse assessed as severe pallor upto 4 mg/kg/day, sc for 4 days; type: organism-based; parameters: route subcutaneous; details: in vivo, 96 h; in short: as §3

In the case of O=C1C(NCCc2ccc(O)cc2)=CC2=NCCc3c[nH]c1c32 [MAKALUVAMINE D], the IC50 [1] is reported as > 170 nM and the IC50 [2] is reported as 80 nM.
With Cn1cc2c3c1C(=O)C(N/C=C/c1ccc(O)cc1)=CC3=NCC2 [MAKALUVAMINE E] the IC50 [1] was > 170 nM and the IC50 [2] was 80 nM.
With O=C1C(NC2Cc3cc(Br)c(O)cc3S2)=CC2=NCCc3c[nH]c1c32 (stereo not drawn) [MAKALUVAMINE F] the IC50 [1] was > 170 nM, the IC50 [2] was 80 nM and the IC90 [3] was 25000 nM.
In the case of Cn1cc2c3c1C(=O)C(N/C=C/c1ccc(O)cc1)=CC3=[N+](C)CC2.O=C([O-])C(F)(F)F [MAKALUVAMINE G], the “growth inhibition (GI)” value [4] is reported as “Active”, the Activity [5] is reported as 47% and the selectivity ratio [6] is reported as 51. The microsomal CLint at 1 µM [7] was 235 µL/min/mg, the microsomal CLint at 1 µM [8] was 197 µL/min/mg and the Activity [9] was 10%. For the same compound, the Activity [10] was 48%, the “growth inhibition (GI)” value [11] was “inactive” and the MTD at 96 h [12] was 8 mg/kg/day. The IC50 [13] was 36 nM, the Activity [14] was 35% and the “growth inhibition (GI)” value [15] was “Active”. The half-life at 1 µM [16] was 7.4 min, the selectivity ratio [17] was 55 and the concentration at 1 h [18] was < 40 nM. For the same compound, the half-life at 1 µM [19] was 8.8 min, the IC50 [20] was 39 nM and the IC50 [21] was 2000 nM.
For C[N+]1=C2C=C(NCCc3ccc(O)cc3)C(=O)c3[nH]cc(c32)CC1.O=C([O-])C(F)(F)F [MAKALUVAMINE J TFA SALT], the Activity [22] was “Toxic”, the Activity [23] was “Non-toxic” and the selectivity ratio [6] was 54. For the same compound, the microsomal CLint at 1 µM [7] was 41 µL/min/mg, the microsomal CLint at 1 µM [8] was < 5 µL/min/mg and the Activity [24] was “Toxic”. The Activity [25] was “Non-toxic”, the “growth inhibition (GI)” value [26] was “Active” and the “growth inhibition (GI)” value [27] was “Active”. For the same compound, the Activity [28] was “Non-toxic”, the concentration at 1 h [29] was 1700 nM and the Activity [30] was “Non-toxic”. The Activity [31] was “inactive”, the IC50 [13] was 25 nM and the half-life at 1 µM [16] was 42 min. For the same compound, the selectivity ratio [17] was 48, the half-life at 1 µM [19] was > 350 min and the Activity [32] was “Toxic”. For the same compound, the “growth inhibition (GI)” value [33] was “Active”, the Activity [34] was “Non-toxic” and the IC50 [20] was 22 nM. For the same compound, the “growth inhibition (GI)” value [35] was “Active”, the IC50 [21] was 1200 nM and the Activity [36] was “Non-toxic”.
Cn1cc2c3c1C(=O)C(NCCc1ccc(O)cc1)=CC3=NCC2 [MAKALUVAMINE K TFA SALT] showed a selectivity ratio [6] of 4, an IC50 [13] of 396 nM and a selectivity ratio [17] of 3. The IC50 [20] was 300 nM and the IC50 [21] was 1100 nM.
C[N+]1=C2C=C(N/C=C/c3ccc(O)cc3)C(=O)c3[nH]cc(c32)CC1 [MAKALUVAMINE L] gave a selectivity ratio [6] of 66, an IC50 [13] of 40 nM and a selectivity ratio [17] of 35. The IC50 [20] was 21 nM and the IC50 [21] was 1400 nM.
In the case of Cn1cc2c3c1C(=O)c1[nH]cc(-c4ccc(O)cc4)c1C3=[N+](C)CC2 [TSITSIKAMMAMINE C TRIFLUROACETATE], the selectivity ratio [6] is reported as 200, the “growth inhibition (GI)” value [26] is reported as “Active” and the “growth inhibition (GI)” value [27] is reported as “Active”. For the same compound, the IC50 [13] was 13 nM, the selectivity ratio [17] was 276 and the “growth inhibition (GI)” value [33] was “Active”. The IC50 [20] was 18 nM, the “growth inhibition (GI)” value [35] was “Active” and the IC50 [21] was 3600 nM.
